Bioassay records deposited in PubChem by several laboratories.
The list is not random: actives were taken first. Their share in the collection is about 3.5%.
FLuc inhib CS = Photinus pyralis luciferase inhibition counter-screen; P08659; ATPLite firefly luciferase biochemical luminescence, 10 min; inhibition, % at 10 µM; 200,000 compounds, 1.5% hits;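 active means inhibition above about 50% when tested at 10 µM, limit read from the data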
Target sequence (P08659 whole entry, looked up): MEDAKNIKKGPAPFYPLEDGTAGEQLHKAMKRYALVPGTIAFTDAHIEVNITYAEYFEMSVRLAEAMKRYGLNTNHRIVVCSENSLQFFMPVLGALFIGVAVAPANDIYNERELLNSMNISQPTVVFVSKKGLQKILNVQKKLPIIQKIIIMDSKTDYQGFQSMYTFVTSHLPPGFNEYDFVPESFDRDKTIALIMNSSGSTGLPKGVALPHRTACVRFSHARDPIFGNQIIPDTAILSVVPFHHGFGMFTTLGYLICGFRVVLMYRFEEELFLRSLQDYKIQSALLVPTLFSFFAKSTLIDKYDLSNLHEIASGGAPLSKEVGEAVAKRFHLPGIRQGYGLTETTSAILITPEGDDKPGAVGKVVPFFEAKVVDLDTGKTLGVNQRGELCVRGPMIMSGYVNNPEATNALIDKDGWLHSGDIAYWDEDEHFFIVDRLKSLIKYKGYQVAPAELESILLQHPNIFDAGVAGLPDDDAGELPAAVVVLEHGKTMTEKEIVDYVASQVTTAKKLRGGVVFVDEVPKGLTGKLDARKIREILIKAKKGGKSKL
STAT1 activator = increases IFN-gamma driven STAT1 reporter signal. NIH 3T3 STAT1-luciferase reporter, luminescence; 100% = IFN-gamma alone, no compound. activation (% of control), % at 5.5 µM. 200,000 compounds, 2.6% hits;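 active means activation above the screen-wide mean activation plus 3 SD, cut at about 130% in these data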
FLuc stim CS = affects firefly luciferase, flagging false hits in luciferase stimulation screens; P08659; ATPlite luciferase biochemical, luminescence, 10 min; 0 = ATP-free wells, 1 = DMSO control; activation factor at 10 µM; 200,000 tested, under 10 active;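 active means luciferase activation factor, scaled between plate controls, of at least 2 with compound at 10 µM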
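Assay system: Luciferase/luciferin detection reagent, cell-free biochemical luciferase assay / Also added: ATP substrate / Schedule: 10 min at ambient temperature / Measured by: luminescence measurement of luciferase light output / Benchmarks: low control with PBS replacing ATP, high control enzyme plus ATP without compound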
NF-kB neuron act = NF-kB expression increase, human neuronal cells; NF-kB reporter expression; stronger effect = higher value; fold change at 12.5 µM; 190,000 compounds, 1.6% hits; in the data active means fold change above about 3.3
APP 5'UTR act = activates APP 5'UTR luciferase reporter. SH-SY5Y APP 5'UTR luciferase reporter, luminescence; zero percent = DMSO vehicle wells. 190,000 compounds, 1% hits. activation, % at 2 µM;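 active means activation above a set limit, based on mean plus 3 SD of controls, cut at about 140% in these data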
Pf gametocyte = kills late stage P. falciparum gametocytes; P. falciparum stage V gametocytes, ATP luminescence, 24 h; inhibition, % at 10.9 µM; 150,000 compounds, 0.065% hits; AID 743093;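 active means inhibition above the mean plus 3 SD of compounds within the control limits, set per campaign, cut at about 38% in these data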
Hits are given with their value; i = inactive; nt = not tested or not shown.

SMILES	FLuc inhib CS	STAT1 activator	FLuc stim CS	NF-kB neuron act	APP 5'UTR act	Pf gametocyte
Cc1ccc(-c2cn3cccc(C)c3n2)cc1	69.1	i	i	7.72	154.4	i
COc1cccc(NC(=O)C2CC2)c1	nt	nt	nt	nt	nt	i
Cn1c(SCc2ccc(F)cc2)nnc1-c1cccs1	i	140	i	i	i	nt
COc1ccccc1-[n+]1c(C)cc(/C=C2\Sc3ccccc3N2C)cc1C	nt	nt	nt	nt	nt	i
S=C(Nc1ccccc1)N1N=C(c2cccs2)CC1c1cccs1 (stereo unspecified)	i	i	i	i	i	i
CC(C)(C)Nc1ncnc2c1cnn2-c1ccccc1	66	nt	i	nt	nt	nt
Cn1c(NC(=S)Nc2ccccc2)nc2ccccc21	i	142	i	i	160	i
CC(C)(C)NC(=S)NCCc1ccccc1	i	130	i	i	i	i
Cn1c(SCc2ccccc2F)nnc1-c1ccccn1	i	142	i	i	i	nt
CC(=O)Nc1cc(C)nn1-c1nc2ccccc2s1	i	i	i	i	i	i
Fc1ccc2nc(Nc3ccccc3)sc2c1	i	140	i	3.7	i	nt
COc1ccc(-c2nnc(SCc3csc(N)n3)n2C)cc1	i	i	i	i	i	i
COc1cc(-c2nc3ccccn3c2/N=C/c2cc(OC)c(OC)c(OC)c2)ccc1O	nt	i	nt	nt	i	nt
c1ccc(CNc2ncnc3c2cnn3-c2ccccc2)cc1	i	i	i	i	i	i
CC(=O)Nc1cccc(C(=O)OCC(=O)c2ccccc2Cl)c1	82	i	i	i	i	i
CCn1nc(C)c(CN2CCCC(CO)(Cc3cccc(Cl)c3)C2)c1C (stereo unspecified)	i	i	i	i	i	i
CN(C(=O)Nc1ccc(C(C)(C)C)cc1)C1CCCCC1	nt	nt	nt	nt	nt	i
Nc1ccc(-c2nc3c(Cl)c(N)ccc3[nH]2)cc1	i	i	i	i	i	nt
CN(C)c1ccc(-c2nc3ccccn3c2/N=C/c2ccc(Br)cc2)cc1	94	134	i	i	158	i
CN1CCS/C1=C\C=C1/SC(=S)N(CC(=O)O)C1=O	i	i	i	i	i	i
c1ccc(-n2ncc3c(NCCN4CCCCC4)ncnc32)cc1	i	i	i	i	i	i
CCN(CC)C(=O)CSc1nc(-c2ccccc2)ccc1C#N	i	132	i	i	i	nt
COC(=O)CSc1nc(-c2cccs2)ccc1C#N	i	133	i	7.3	152	nt
CN(C)c1ccc(N=Nc2ccccc2C(=O)OCC(=O)N(C)C2CCCCC2)cc1	68	i	i	i	i	i
COc1cc(C(=O)NCc2ccc(-c3nc4ccccc4s3)cc2)cc(OC)c1OC	i	141	i	i	i	i
SMILES	FLuc inhib CS	STAT1 activator	FLuc stim CS	NF-kB neuron act	APP 5'UTR act	Pf gametocyte
CC(Nc1cc(N2CCN(C(=O)C(C)(C)C)CC2)ccc1[N+](=O)[O-])c1ccccc1 (stereo unspecified)	i	i	i	i	i	i
CC(=O)c1ccc(NC(=O)/C(=C\c2cccs2)NC(=O)c2ccco2)cc1	i	i	i	i	i	i
CCn1c(C)cc(/C=C2/SC(=S)NC2=O)c1C	52	i	i	i	i	i
CCN1CCN(Cc2ccc(NC(=O)Nc3cccs3)cc2)CC1	73.6	i	i	i	i	nt
O=C(c1cc(COc2c(F)cccc2F)on1)N1CCC(c2ccccc2F)C1 (stereo unspecified)	i	132	i	i	i	i
Cn1cccc1C(=O)NC(=O)COC(=O)C12CC3CC(CC(O)(C3)C1)C2	57	i	i	i	i	i
Clc1ccccc1N/N=C/c1ccc2c(c1)OCO2	i	135	i	i	i	i
CCCc1[nH]nc2c1C(c1ccc(OC(=O)N3CCOCC3)c(OC)c1)C(C#N)=C(N)O2 (stereo unspecified)	i	i	i	i	i	nt
CC1CCc2c(sc(NC(=O)c3ccccc3C(=O)O)c2C#N)C1 (stereo unspecified)	77	i	i	i	i	i
CCCCCCCCCCCC(=O)NC(C(=O)OCC)C(O)c1cccc([N+](=O)[O-])c1 (stereo unspecified)	i	i	i	i	i	nt
CSc1nc2ccc3nc(NC(=O)c4cccs4)sc3c2s1	i	i	i	i	i	nt
CCOC(=O)c1cnc2c(-c3ccc(Cl)cc3)cnn2c1C	57	i	i	i	i	i
CN(Cc1ccccc1)C1(CNC(=O)CCC(F)(F)F)Cc2ccccc2C1	nt	nt	nt	nt	nt	i
Cc1ccsc1C(=O)Nc1ccc2c(c1)OCCO2	78.6	i	i	6.24	i	i
O=C(CC1NCCNC1=O)NC1Cc2ccccc2C1 (stereo unspecified)	nt	nt	nt	nt	nt	i
Cc1cc(N2CCC3(CC2)OCCO3)n2nc(C)c(-c3ccc(Cl)cc3)c2n1	nt	i	nt	nt	i	nt
Cc1cccc(OCCN2C(=O)C(=O)c3cc(C)ccc32)c1	i	i	i	3.8	i	i
COc1cc(/C=N/NC(=O)c2ccoc2C)ccc1O	i	138	i	i	i	i
CCNc1nc(NCC)nc(N/N=C/c2ccc(Br)cc2)n1	i	i	i	i	i	i
C#CCSc1nc(-c2cccs2)ccc1C#N	i	i	i	i	i	nt
Cc1ccsc1/C=C1\SC(N)=NC1=O	i	i	i	i	i	i
O=CN1CCN(C(=O)c2ccc(-c3nc4ccccc4s3)s2)CC1	i	129	i	3.8	i	i
COc1ccc(-c2csc(NC(=O)c3ccoc3C)n2)cc1	i	133	i	i	i	i
Cc1csc(SCc2nnc(-c3ccc(Cl)cc3)o2)n1	i	i	i	3.69	i	nt
CCC(C)n1c(/C=C/c2ccccc2)nc2ccccc21 (stereo unspecified)	i	i	i	i	i	nt
SMILES	FLuc inhib CS	STAT1 activator	FLuc stim CS	NF-kB neuron act	APP 5'UTR act	Pf gametocyte
Cn1c(SCc2ccc(C#N)cc2Cl)nc2ccccc21	i	145	i	5.3	187	nt
CC1CCCCN1C(=O)C1CC(c2ccc(F)cc2)=NO1 (stereo unspecified)	i	136	i	i	i	nt
O=C(CSc1nnc(NC(=O)c2ccco2)s1)Nc1ccccc1	i	i	i	i	i	i
Cc1ccc(C(=O)C[n+]2cc(Br)cc(Br)c2)cc1	nt	nt	nt	nt	nt	i
N/C(=N\OC(=O)/C=C/c1ccccc1)c1cccnc1	81.3	i	i	i	i	i
CC(=O)/C(=N/Nc1cccc(C)c1)N1CCOCC1	i	i	i	i	i	i
Cc1ccc(NC(=O)C2C3CC4OC(=O)C2C4C3)cc1Cl (stereo unspecified)	i	i	i	i	i	i
COc1ccc(OC)c(NC(=O)N2CCCC(C(=O)c3ccccc3OC)C2)c1 (stereo unspecified)	i	i	i	i	i	nt
CCn1nc(NC(=O)C2CCCO2)c2cc3cc(C)ccc3nc21 (stereo unspecified)	i	i	i	i	i	i
CCn1c(SCC(=O)Nc2ccc(N(C)C)cc2)nnc1-c1cccc(C)c1	i	i	i	i	i	i
Cc1ccc(-c2csc(NC(=O)c3ccno3)n2)cc1	i	131	i	i	i	nt
Cc1cccc(-c2cc3nc4c(c(N5CCCC(O)C5)n3n2)CCC4)c1 (stereo unspecified)	i	i	i	i	i	nt
